What was measured:
[1] = Antiplatelet activity in human whole blood assessed as inhibition of ADP-induced platelet aggregation at 10 ug/ml treated for 2 mins before ADP challenge measured after 6 mins by whole blood aggregometer; assay type: functional
Method in brief: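 Whole blood diluted 1:1 with pre-warmed PBS (pH 7.4) at 37 °C. Stirred at 1000 rpm until baseline reached. Test sample or control added with 2 min incubation, then ADP (10 µM final) to start aggregation. Impedance (ohms) followed for 6 min, taken from lowest point to end of interval. Blood used within 4 h of collection; controls run between samples; three runs per assay.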

[2] = Ratio of compound to aspirin for human whole blood; assay type: functional, Platelet

SMILES	inhibition at 10 µg/mL [1] [%]	Ratio [2]
COc1ccc(O)c(-c2cc(-c3ccc(F)cc3)nc(N)n2)c1	8.79	
COc1ccc(-c2cc(-c3ccc([N+](=O)[O-])cc3)nc(N)n2)c(O)c1	58.5	
COc1ccc(O)c(-c2cc(-c3cccc(Cl)c3)nc(N)n2)c1	66.8	
COc1ccc(-c2cc(-c3cccc(C)c3)nc(N)n2)c(O)c1	23.1	
COc1ccc(-c2cc(-c3ccccc3)nc(N)n2)c(O)c1	42.7	
COc1ccc(-c2cc(-c3cc(OC)ccc3O)nc(N)n2)cc1	64.3	
COc1ccc(O)c(-c2cc(-c3ccco3)nc(N)n2)c1	1.46	
COc1ccc(-c2cc(-c3ccc(C)cc3)nc(N)n2)c(O)c1	62.8	
COc1ccc(-c2cc(-c3ccc(Cl)cc3Cl)nc(N)n2)c(O)c1	77.5	2
COc1ccc(-c2cc(-c3ccc(F)cc3)nc(N)n2)c(O)c1	64	
COc1cccc(-c2cc(-c3ccc(OC)cc3O)nc(N)n2)c1	51.2	
COc1ccc(-c2cc(-c3cccc(Cl)c3)nc(N)n2)c(O)c1	65.8	
COc1ccc(-c2cc(-c3ccc(Cl)cc3)nc(N)n2)c(O)c1	8.42	
COc1ccc(O)c(-c2cc(-c3ccccc3Cl)nc(N)n2)c1	55.1	
CC(=O)Oc1ccccc1C(=O)O [ASPIRIN]	37.5	
CCOc1ccc(O)c(-c2cc(-c3ccccc3)nc(N)n2)c1	39.9	
